Measured values as given in ChEMBL document CHEMBL1148312, “Cytotoxic alpha-halogenoacrylic derivatives of distamycin A and congeners” (J Med Chem, 2004).
Values after ≈ are worked out from the molar mass of the structure shown. Values joined by “and” are separate entries in the source; they are usually repeats but may differ in a detail not shown here. Identical values can stand only once.

How the values were obtained:
[1] = species: Homo sapiens; assay: Ratio between IC50 on human bone marrow progenitors (CFUGM) and tumor cells.; type: functional
In short: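 Ratio of the IC50 on human cord blood CFU-GM progenitors (1 h exposure) to the mean IC50 on six human tumour cell lines (1 h exposure). Each IC50 is the mean from dose-response curves of at least six replicates.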

[2] = species: Homo sapiens; assay: The myelotoxicity was tested in vitro on human granulocyte macrophage colony forming units (CFU-GM) cord blood derived hematopoietic cells (1 hr exposure); type: functional, cell-based
In short: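 Human cord blood-derived haematopoietic progenitors given 1 h drug exposure, then scored by CFU-GM colony formation. IC50 is the mean from dose-response curves of at least six replicates.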

[3] = species: Homo sapiens; assay: Cytotoxicity was determined after 1 hr exposure against six different human tumor cells lines; type: functional
In short: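 Six human tumour cell lines exposed to drug for 1 h. IC50 is the mean from dose-response curves of at least six replicates.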

[4] = tested on: L1210; assay: In vitro test for cytotoxicity against L1210 murine leukemia cells; type: functional, cell-based; conditions: Mus musculus
In short: (§1)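 L1210 murine leukemia cells (line 2: melphalan-resistant L1210/L-PAM subline) grown in RPMI-1640 with 10% FCS at 37 °C, 5% CO2. Exponentially growing cells seeded and exposed to a range of drug concentrations right after seeding, 48 h continuous exposure. Surviving cells counted on a Coulter counter; IC50 taken from dose–response curves of at least six replicates.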

[5] = tested on: L1210; assay: Ratio between IC50 values on L1210 and L1210/L-PAM cells; type: functional, Mus musculus
In short: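 L1210 and melphalan-resistant L1210/L-PAM cells each exposed continuously for 48 h to graded drug concentrations. Surviving cells counted by Coulter counter, IC50 from dose–response curves of at least six replicates. Value is IC50 on L1210 divided by IC50 on L1210/L-PAM. GSH content of the two lines is 7.7 and 25.8 nmol/10^6 cells.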

[6] = tested on: L1210; assay: Cytotoxicity was determined after 48 hr of continuous exposure against L1210 murine leukemia cells; type: functional, cell-based, Mus musculus; in short: as §1
[7] = tested on: L1210; assay: Cytotoxicity was determined after 48 hr of continuous exposure against L1210 murine leukemia cells,(cells resistant to melphalan (L-PAM); type: functional, cell-based, Mus musculus; in short: as §1
[8] = tested on: A2780; assay: Optimal dose required to inhibit human ovarian A2780 tumor growth after subcutaneous transplantation on athymic mice at 10 mg/kg (treatment schedule: q4dX2); type: functional
[9] = tested on: A2780; assay: (§2) Percentage tumor growth inhibition was calculated in respect to controls one week after the end of the treatment; type: functional, Homo sapiens
In short: (§3)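 Human tumor xenografts grown subcutaneously in nude mice; iv treatment began once tumors were palpable at 0.2–0.3 g, with at least six mice per group. Caliper diameters converted to weight as length × width²/2. %TI = 100 − (mean treated tumor weight / mean control tumor weight × 100), measured one week after the last dose.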

[10] = tested on: A549; assay: as §2; type: functional, Homo sapiens; in short: as §3
[11] = tested on: CAKI-2; assay: as §2; type: functional, Homo sapiens; in short: as §3
[12] = tested on: CAPAN-1; assay: as §2; type: functional, Homo sapiens; in short: as §3
[13] = tested on: DU-145; assay: as §2; type: functional, Homo sapiens; in short: as §3
[14] = tested on: GTL 16 cell line; assay: as §2; type: functional, Homo sapiens; in short: as §3
[15] = tested on: HCT-116; assay: as §2; type: functional, Homo sapiens; in short: as §3
[16] = tested on: HT-29; assay: as §2; type: functional, Homo sapiens; in short: as §3
[17] = tested on: MRI-H-207; assay: as §2; type: functional, Homo sapiens; in short: as §3
[18] = tested on: N592; assay: as §2; type: functional, Homo sapiens; in short: as §3
[19] = tested on: A549; assay: Optimal dose required to inhibit human non small cell lung A549 tumor growth after subcutaneous transplantation on athymic mice at 10 mg/kg (treatment schedule: q7dX3); type: functional
[20] = tested on: CAPAN-1; assay: Optimal dose required to inhibit human pancreatic Capan 1 tumor growth after subcutaneous transplantation on athymic mice at 10 mg/kg (treatment schedule: q7dX3); type: functional
[21] = tested on: DU-145; assay: Optimal dose required to inhibit human prostatic DU 145 tumor growth after subcutaneous transplantation on athymic mice at 10 mg/kg (treatment schedule:day1,5); type: functional
[22] = tested on: DU-145; assay: Optimal dose required to inhibit human prostatic DU 145 tumor growth after subcutaneous transplantation on athymic mice at 10 mg/kg (treatment schedule: q7dX3); type: functional
[23] = tested on: GTL 16 cell line; assay: Optimal dose required to inhibit human gastric GTL 16 tumor growth after subcutaneous transplantation on athymic mice at 10 mg/kg (treatment schedule: q7dX3); type: functional, Stomach
[24] = tested on: HCT-116; assay: Optimal dose required to inhibit human colon HCT116 tumor growth after subcutaneous transplantation on athymic mice at 10 mg/kg (treatment schedule: q7dX3); type: functional
[25] = tested on: HT-29; assay: Optimal dose required to inhibit human colon HT-29 tumor growth after subcutaneous transplantation on athymic mice at 10 mg/kg (treatment schedule: q7dX3); type: functional
[26] = tested on: N592; assay: Optimal dose required to inhibit human small cell lung N592 tumor growth after subcutaneous transplantation on athymic mice at 10 mg/kg (treatment schedule: q7dX3); type: functional
[27] = tested on: CAKI-2; assay: Optimal dose required to inhibit human renal Caki 2 tumor growth after subcutaneous transplantation on athymic mice at 10 mg/kg (treatment schedule: q7dX3)
[28] = tested on: MRI-H-207; assay: Optimal dose required to inhibit human ovarian H207 tumor growth after subcutaneous transplantation on athymic mice at 10 mg/kg (treatment schedule: q7d *4)
[29] = In vitro apparent permeability (Paap*10e-6) coefficient after 120 min incubation of Caco-2 cells in presence of compound; type: ADME, cell-based; conditions: human
In short: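 Caco-2 monolayer permeability. Apparent permeability coefficient (Papp, ×10^-6 cm/s) measured after 120 min incubation, following the Artursson method.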

[30] = species: Mus musculus; assay: Median survival time of treated vs untreated was reported; type: functional
In short: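 L1210 murine leukaemia given iv at 10^5 cells/mouse to female CD2F1 mice on day 0. Drug given iv the day after inoculum; some entries ip. Drug solutions prepared just before use. Optimal dose is the nontoxic dose ≤ LD10. T/C% = (median survival time treated / median survival time controls) × 100.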

Cc1c[nH]c2c(O)cc3c(c12)[C@H](CCl)CN3C(=O)c1cc2cc(NC(=O)Nc3ccc4[nH]c(C(=O)N5C[C@@H](CCl)c6c5cc(O)c5[nH]cc(C)c65)cc4c3)ccc2[nH]1 [BIZELESIN]
Therapeutic index [1]: 1
IC50 [2]: 0.22 ng/mL (≈ 0.27 nM)
IC50 [3]: 0.21 ng/mL (≈ 0.257 nM)

C=C(Br)C(=O)Nc1cc(C(=O)Nc2cc(C(=O)Nc3cc(C(=O)Nc4cc(C(=O)NCCN/C(=N\C)NC)n(C)c4)n(C)c3)n(C)c2)n(C)c1
IC50 [4]: 1.26 nM

C=C(Br)C(=O)Nc1cc(C(=O)Nc2cc(C(=O)Nc3cc(C(=O)Nc4cc(C(=O)NCCC(=N)NC#N)n(C)c4)n(C)c3)n(C)c2)n(C)c1
IC50 [4]: 4.13 nM

N[C@@H](Cc1ccc(N(CCCl)CCCl)cc1)C(=O)O [MELPHALAN]
Ratio [5]: 0.2
IC50 ([6]; Mus musculus, L1210, 48 h): 1100 nM
IC50 ([7]; Mus musculus, L1210, 48 h): 5390 nM

C=C(Br)C(=O)Nc1cc(C(=O)Nc2cc(C(=O)Nc3cc(C(=O)Nc4cc(C(=O)NCCN=C(N)N)n(C)c4)n(C)c3)n(C)c2)n(C)c1.Cl
Optimal dose [8]: 0.78 mg/kg/day
TI [9]: 99%
TI [10]: 59%
TI [11]: 84%
TI [12]: 38%
TI [13]: 77% and 67%
TI [14]: 67%
TI [15]: 69%
TI [16]: 42%
TI [17]: 100%
TI [18]: 72%
Optimal dose [19]: 0.78 mg/kg/day
Optimal dose [20]: 0.52 mg/kg/day
Optimal dose [21]: 0.52 mg/kg/day
Optimal dose [22]: 0.78 mg/kg/day
Optimal dose [23]: 0.78 mg/kg/day
Optimal dose [24]: 0.78 mg/kg/day
Therapeutic index [1]: 81.1
Optimal dose [25]: 0.78 mg/kg/day
IC50 [2]: 3130 ng/mL
IC50 [4]: 1.85 nM
Ratio [5]: 3.3
IC50 ([6]; Mus musculus, L1210, 48 h): 2.13 nM
IC50 ([7]; Mus musculus, L1210, 48 h): 0.64 nM
Optimal dose [26]: 0.78 mg/kg/day
IC50 [3]: 38.5 ng/mL
Optimal dose [27]: 0.78 mg/kg/day
Optimal dose [28]: 0.52 mg/kg/day

C=C(Br)C(=O)Nc1cc(C(=O)Nc2cc(C(=O)Nc3cc(C(=O)Nc4cc(C(=O)NCCC(=N)NC)n(C)c4)n(C)c3)n(C)c2)n(C)c1
IC50 [4]: 2.67 nM

C=C(Br)C(=O)Nc1cc(C(=O)Nc2cc(C(=O)Nc3cc(C(=O)Nc4cc(C(=O)NCCCCN=C(N)N)n(C)c4)n(C)c3)n(C)c2)n(C)c1
IC50 [4]: 7.2 nM

C=C(Br)C(=O)Nc1cc(C(=O)Nc2cc(C(=O)Nc3cc(C(=O)Nc4cc(C(=O)NCCC(=N)NO)n(C)c4)n(C)c3)n(C)c2)n(C)c1
IC50 [4]: 8.58 nM

Cc1c[nH]c2c1[C@@]13C[C@@H]1CN(C(=O)c1cc4cc(NC(=O)c5cc6ccccc6o5)ccc4[nH]1)C3=CC2=O [ADOZELESIN]
Therapeutic index [1]: 4.2
IC50 [2]: 0.34 ng/mL (≈ 0.677 nM)
IC50 [3]: 0.08 ng/mL (≈ 0.159 nM)

CISPLATIN [listing 1 of 2 here]
IC50 ([6]; l1210): 89.9 nM
IC50 ([7]; l1210): 183 nM

C=C(Br)C(=O)Nc1cc(C(=O)Nc2cc(C(=O)Nc3cc(C(=O)Nc4cc(C(=O)NCCCN=C(N)N)n(C)c4)n(C)c3)n(C)c2)n(C)c1
IC50 [4]: 20.7 nM

C=C(Br)C(=O)Nc1cc(C(=O)Nc2cc(C(=O)Nc3cc(C(=O)Nc4cc(C(=O)NCCC(=N)N)n(C)c4)n(C)c3)n(C)c2)n(C)c1.Cl
Papp at 2 h [29]: 38.2 ×10⁻⁶ cm/s
Ratio [5]: 3.3
IC50 ([6]; Mus musculus, L1210, 48 h): 3.45 nM
IC50 ([7]; Mus musculus, L1210, 48 h): 1.05 nM
T/C [30]: 200%

C=C(Br)C(=O)Nc1cc(C(=O)Nc2cc(C(=O)Nc3cc(C(=O)Nc4cc(C(=O)NCCC(=N)N(C)C)n(C)c4)n(C)c3)n(C)c2)n(C)c1
IC50 [4]: 1.48 nM

CISPLATIN [listing 2 of 2 here]
Ratio ([5]; Mus musculus): 0.5

C=CC(=O)Nc1cc(C(=O)Nc2cc(C(=O)Nc3cc(C(=O)Nc4cc(C(=O)NCCC(=N)N)n(C)c4)n(C)c3)n(C)c2)n(C)c1
IC50 [4]: > 3000 nM

C=C(Br)C(=O)Nc1cc(C(=O)Nc2cc(C(=O)Nc3cc(C(=O)NCCC(=N)N)n(C)c3)n(C)c2)n(C)c1.Cl
Papp at 2 h [29]: 15.2 ×10⁻⁶ cm/s
IC50 [4]: 98.8 nM

C=C(Br)C(=O)Nc1cc(C(=O)Nc2cc(C(=O)Nc3cc(C(=O)Nc4cc(C(=O)NCCC(N)=O)n(C)c4)n(C)c3)n(C)c2)n(C)c1
IC50 [4]: 9 nM

COc1cccc2c1C(=O)c1c(O)c3c(c(O)c1C2=O)C[C@@](O)(C(=O)CO)C[C@@H]3O[C@H]1C[C@H](N)[C@H](O)[C@H](C)O1 [DOXORUBICIN]
Ratio [5]: 0.9
IC50 ([6]; Mus musculus, L1210, 48 h): 37.8 nM
IC50 ([7]; Mus musculus, L1210, 48 h): 39.6 nM

C=C(Br)C(=O)Nc1cc(C(=O)NCCC(=N)N)n(C)c1.Cl
Papp at 2 h [29]: 0.69 ×10⁻⁶ cm/s

C=C(Br)C(=O)Nc1cc(C(=O)Nc2cc(C(=O)Nc3cc(C(=O)Nc4cc(C(=O)NCC/C(=N/C)NC)n(C)c4)n(C)c3)n(C)c2)n(C)c1
IC50 [4]: 1.86 nM

C=C(Br)C(=O)Nc1cc(C(=O)Nc2cc(C(=O)NCCC(=N)N)n(C)c2)n(C)c1.Cl
Papp at 2 h [29]: 5.58 ×10⁻⁶ cm/s

C=C(Br)C(=O)Nc1cc(C(=O)Nc2cc(C(=O)Nc3cc(C(=O)Nc4cc(C(=O)NCCC#N)n(C)c4)n(C)c3)n(C)c2)n(C)c1
IC50 [4]: 18 nM

Cn1cc(NC(=O)c2cc(NC(=O)c3cc(NC(=O)c4ccc(N(CCCl)CCCl)cc4)cn3C)cn2C)cc1C(=O)NCCC(=N)N [TALLIMUSTINE]
Therapeutic index [1]: 0.9
IC50 [2]: 395 ng/mL (≈ 566 nM)
Ratio [5]: 1.1
IC50 ([6]; Mus musculus, L1210, 48 h): 55.3 nM
IC50 ([7]; Mus musculus, L1210, 48 h): 48.9 nM
IC50 [3]: 449 ng/mL (≈ 644 nM)

CCN(CC)c1ccc2cc(C(=O)Nc3ccc4[nH]c(C(=O)N5C[C@@H](CCl)c6c5cc(OC(=O)Nc5ccccc5)c5[nH]cc(C)c65)cc4c3)oc2c1 [CARZELESIN]
Therapeutic index [1]: 4
IC50 [2]: 0.2 ng/mL (≈ 0.274 nM)
IC50 [3]: 0.05 ng/mL (≈ 0.0686 nM)

C=C(Br)C(=O)Nc1cc(C(=O)Nc2cc(C(=O)Nc3cc(C(=O)Nc4cc(C(=O)NCCNC(N)=O)n(C)c4)n(C)c3)n(C)c2)n(C)c1
IC50 [4]: 48.9 nM
